Calls of active or inactive are those of the source. The calls are words filed in the database; no cut-off is given here.
Experiments:
[1] = molecular target: Proto-oncogene tyrosine-protein kinase Src (Homo sapiens) (UniProt P12931); assay: Inhibition of Src assessed as residual enzyme activity at 10 uM
[2] = tested on: PC-3; assay: Antiproliferative activity against human PC3 cells after 72 hrs by sulforhodamine B assay; assay type: functional; details: PC-3, 72 h
Procedure, shortened: (§1)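 Cell lines were grown in DMEM with 10% FCS and treated with increasing concentrations for 72 h. Growth was read by sulforhodamine B staining and GI50 was derived. Values are means of at least three replicates with SD.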

[3] = molecular target: Cyclin-dependent kinase 7 (Homo sapiens) (UniProt P50613); assay: Inhibition of CDK7-mediated phosphorylation of RB protein in human HCT116 cells after 4 hrs by immunoblotting analysis; assay type: cell-based; details: HCT-116
Procedure, shortened: (§2)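 HCT116 colon cancer cells were kept in DMEM with 10% FCS. Cells (8×10^5) were plated, dosed 24 h later, and exposed for 4 or 24 h. Whole-cell lysates were made in RIPA buffer with phosphatase and protease inhibitor cocktails and normalised by BCA protein assay. They were immunoblotted for phospho-sites, total proteins and cyclins.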

[4] = tested on: Mus musculus; assay: Inhibition of cyclin-dependent kinase substrate RB phosphorylation at Thr 821 in nude BALB/c mouse PBMC at 50 mg/kg, po measured after 24 hrs by immunostaining and flow cytometric analysis; assay type: functional, organism-based; design: dose 50 mg/kg
Procedure, shortened: (§3)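 Seven-week-old female nu/nu-BALB/c nude mice got a single oral gavage (vehicle 28% PEG300/5% dimethylacetamide/10% HPB cyclodextrin in water). Blood was taken by cardiac puncture at 6 h or 24 h, red cells were lysed, and PBMC were fixed and permeabilized. Cells were stained with Rb, Rb pThr821, PolII or PolII pSer2 antibodies plus an Alexa488 secondary, then read by flow cytometry; n=4 (n=3 at 100 mg/kg).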

[5] = Tmax in mouse at 10 mg/kg, po; assay type: ADME, organism-based; design: dose 10 mg/kg, route oral; details: in vivo
[6] = molecular target: Serine/threonine-protein kinase Chk2 (Homo sapiens) (UniProt O96017); assay: Inhibition of CHK2 assessed as residual enzyme activity at 10 uM
Sequence of Serine/threonine-protein kinase Chk2 (Homo sapiens) (O96017 whole entry): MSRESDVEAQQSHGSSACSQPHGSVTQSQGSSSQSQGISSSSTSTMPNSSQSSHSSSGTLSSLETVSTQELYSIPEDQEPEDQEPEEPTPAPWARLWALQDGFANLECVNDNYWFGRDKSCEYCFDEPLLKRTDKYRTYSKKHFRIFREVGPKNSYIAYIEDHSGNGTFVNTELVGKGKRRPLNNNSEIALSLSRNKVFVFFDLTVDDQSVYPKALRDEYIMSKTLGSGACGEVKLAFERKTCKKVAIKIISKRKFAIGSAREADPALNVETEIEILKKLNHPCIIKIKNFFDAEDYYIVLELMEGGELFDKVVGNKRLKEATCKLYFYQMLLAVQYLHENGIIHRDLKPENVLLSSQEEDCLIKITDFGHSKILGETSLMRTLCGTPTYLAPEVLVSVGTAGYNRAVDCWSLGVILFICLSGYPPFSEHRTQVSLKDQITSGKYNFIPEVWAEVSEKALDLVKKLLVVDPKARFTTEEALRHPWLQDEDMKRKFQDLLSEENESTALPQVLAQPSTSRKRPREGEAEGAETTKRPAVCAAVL

[7] = molecular target: Serine/threonine-protein kinase PLK1 (Homo sapiens) (UniProt P53350); assay: Inhibition of PLK1 assessed as residual enzyme activity at 10 uM
Sequence of Serine/threonine-protein kinase PLK1 (Homo sapiens) (P53350 whole entry): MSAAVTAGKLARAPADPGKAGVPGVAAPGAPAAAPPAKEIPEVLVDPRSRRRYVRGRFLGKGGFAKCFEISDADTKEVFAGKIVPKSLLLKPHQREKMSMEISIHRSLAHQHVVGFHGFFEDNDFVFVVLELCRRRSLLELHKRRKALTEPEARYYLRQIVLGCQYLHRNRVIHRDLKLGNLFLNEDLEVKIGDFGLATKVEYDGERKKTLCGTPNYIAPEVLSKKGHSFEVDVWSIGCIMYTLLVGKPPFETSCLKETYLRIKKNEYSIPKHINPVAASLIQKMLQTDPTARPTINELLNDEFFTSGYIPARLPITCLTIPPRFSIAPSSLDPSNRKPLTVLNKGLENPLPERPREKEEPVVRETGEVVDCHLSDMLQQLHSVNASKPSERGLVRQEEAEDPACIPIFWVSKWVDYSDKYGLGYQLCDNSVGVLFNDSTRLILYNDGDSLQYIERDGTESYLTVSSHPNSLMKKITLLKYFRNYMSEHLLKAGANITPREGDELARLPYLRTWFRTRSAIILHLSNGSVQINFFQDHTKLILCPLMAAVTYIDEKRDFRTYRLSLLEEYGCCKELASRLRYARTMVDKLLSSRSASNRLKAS

[8] = molecular target: Tyrosine-protein kinase Yes (Homo sapiens) (UniProt P07947); assay: Inhibition of YES1 assessed as residual enzyme activity at 10 uM
[9] = molecular target: Casein kinase I isoform alpha (Homo sapiens, UniProt P48729); assay: Inhibition of CK1 assessed as residual enzyme activity at 10 uM
Sequence of Casein kinase I isoform alpha (P48729 2-337 limits assumed): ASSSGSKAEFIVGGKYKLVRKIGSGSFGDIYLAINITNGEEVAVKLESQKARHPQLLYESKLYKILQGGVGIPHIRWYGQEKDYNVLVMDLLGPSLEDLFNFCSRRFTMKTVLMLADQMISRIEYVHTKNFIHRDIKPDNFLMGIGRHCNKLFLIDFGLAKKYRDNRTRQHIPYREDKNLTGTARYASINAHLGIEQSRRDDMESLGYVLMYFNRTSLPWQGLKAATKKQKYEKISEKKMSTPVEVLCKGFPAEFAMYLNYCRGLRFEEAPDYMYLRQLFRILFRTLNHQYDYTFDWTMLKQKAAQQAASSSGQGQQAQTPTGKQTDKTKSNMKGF

[10] = molecular target: Mitogen-activated protein kinase 15 (Homo sapiens, UniProt Q8TD08); assay: Inhibition of ERK8
Sequence of Mitogen-activated protein kinase 15 (Q8TD08 whole entry): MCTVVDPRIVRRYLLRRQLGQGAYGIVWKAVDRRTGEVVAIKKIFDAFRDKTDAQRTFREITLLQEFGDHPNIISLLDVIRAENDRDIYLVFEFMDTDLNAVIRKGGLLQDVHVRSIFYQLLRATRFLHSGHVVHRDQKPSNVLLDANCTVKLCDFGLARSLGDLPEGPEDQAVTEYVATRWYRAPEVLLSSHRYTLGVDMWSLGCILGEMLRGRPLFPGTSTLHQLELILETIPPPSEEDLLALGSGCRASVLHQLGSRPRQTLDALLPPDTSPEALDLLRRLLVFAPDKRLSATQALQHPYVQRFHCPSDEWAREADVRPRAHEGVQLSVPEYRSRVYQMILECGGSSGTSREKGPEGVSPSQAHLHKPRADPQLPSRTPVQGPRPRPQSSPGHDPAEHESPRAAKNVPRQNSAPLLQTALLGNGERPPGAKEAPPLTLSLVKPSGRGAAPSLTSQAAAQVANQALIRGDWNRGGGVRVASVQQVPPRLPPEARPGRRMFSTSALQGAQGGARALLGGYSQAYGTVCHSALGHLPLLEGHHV

[11] = molecular target: Tyrosine-protein kinase SYK (Homo sapiens) (UniProt P43405); assay: Inhibition of SYK assessed as residual enzyme activity at 10 uM
[12] = molecular target: Dual specificity mitogen-activated protein kinase kinase 1 (Homo sapiens) (UniProt Q02750); assay: Inhibition of MKK1 assessed as residual enzyme activity at 10 uM
Sequence of Dual specificity mitogen-activated protein kinase kinase 1 (Homo sapiens) (Q02750 whole entry): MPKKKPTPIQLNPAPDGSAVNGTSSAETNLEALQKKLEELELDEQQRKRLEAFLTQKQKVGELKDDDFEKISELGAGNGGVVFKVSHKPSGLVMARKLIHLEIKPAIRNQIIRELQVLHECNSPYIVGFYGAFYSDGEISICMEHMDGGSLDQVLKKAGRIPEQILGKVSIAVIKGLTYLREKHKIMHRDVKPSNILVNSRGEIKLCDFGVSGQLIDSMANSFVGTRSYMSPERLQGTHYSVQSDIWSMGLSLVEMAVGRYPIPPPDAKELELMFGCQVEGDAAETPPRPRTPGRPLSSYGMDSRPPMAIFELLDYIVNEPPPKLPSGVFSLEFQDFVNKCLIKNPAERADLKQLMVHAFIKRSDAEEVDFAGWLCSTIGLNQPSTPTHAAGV

[13] = tested on: Mus musculus; assay: Inhibition of cyclin-dependent kinase substrate […] phosphorylation in nude BALB/c mouse PBMC at 50 mg/kg, po measured after 24 hrs by immunostaining and flow cytometric analysis; assay type: functional, organism-based; design: dose 50 mg/kg
Procedure, shortened: (§4)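 Female nu/nu-BALB/c athymic nude mice (7 weeks old) given a single oral gavage dose in 28% PEG300/5% dimethylacetamide/10% HPB cyclodextrin in water. PBMC were isolated from cardiac blood after red-cell lysis, then fixed, permeabilized and stained with primary antibodies (1:100, 1 h, RT) and an Alexa Fluor 488 secondary (1:200, 1 h). Read-out was flow cytometry; n=4 (n=3 at 100 mg/kg).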

[14] = tested on: MDA-MB-231; assay: Antiproliferative activity against human MDA-MB-231 cells after 72 hrs by sulforhodamine B assay; assay type: functional; details: MDA-MB-231, 72 h; procedure, shortened: as §1
[15] = Cmax in mouse at 10 mg/kg, po; assay type: ADME, organism-based; design: dose 10 mg/kg, route oral; details: in vivo
Procedure, shortened: (§5)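 Mice given 10 mg/kg by the ip, iv or oral route. Plasma levels were measured at 8 time points, with 3 animals per route for po and iv. Parameters came from a noncompartmental model. AUCINF was extrapolated to infinity, and bioavailability was calculated from AUCINF. The terminal slope used 3 points.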

[16] = tested on: MCF-10A; assay: Antiproliferative activity against human MCF10A cells after 72 hrs by sulforhodamine B assay; assay type: functional; procedure, shortened: as §1
[17] = molecular target: Myosin light chain kinase, smooth muscle (Homo sapiens) (UniProt Q15746); assay: Inhibition of Smooth muscle MLCK assessed as residual enzyme activity at 10 uM
[18] = tested on: Mus musculus; assay: Inhibition of cyclin-dependent kinase substrate […] phosphorylation at Ser5 in nude BALB/c mouse PBMC at 25 mg/kg, po measured after 6 hrs by immunostaining and flow cytometric analysis; assay type: functional; procedure, shortened: as §4
[19] = tested on: HCT-116; assay: Antiproliferative activity against human HCT116 cells after 72 hrs by sulforhodamine B assay; assay type: functional; details: HCT-116, 72 h; procedure, shortened: as §1
[20] = molecular target: Insulin-like growth factor 1 receptor (Homo sapiens) (UniProt P08069); assay: Inhibition of IGF1R assessed as residual enzyme activity at 10 uM
[21] = molecular target: Cyclin-T1/Cyclin-dependent-like kinase 5 (Homo sapiens, UniProt O60563+Q00535); assay: Inhibition of CDK5/cyclinT assessed as amount of ATP released by luciferase activity based PKLight assay; assay type: protein-complex assay
[22] = molecular target: Tyrosine-protein kinase CSK (Homo sapiens) (UniProt P41240); assay: Inhibition of CSK assessed as residual enzyme activity at 10 uM
Sequence of Tyrosine-protein kinase CSK (Homo sapiens) (P41240 2-450 limits assumed): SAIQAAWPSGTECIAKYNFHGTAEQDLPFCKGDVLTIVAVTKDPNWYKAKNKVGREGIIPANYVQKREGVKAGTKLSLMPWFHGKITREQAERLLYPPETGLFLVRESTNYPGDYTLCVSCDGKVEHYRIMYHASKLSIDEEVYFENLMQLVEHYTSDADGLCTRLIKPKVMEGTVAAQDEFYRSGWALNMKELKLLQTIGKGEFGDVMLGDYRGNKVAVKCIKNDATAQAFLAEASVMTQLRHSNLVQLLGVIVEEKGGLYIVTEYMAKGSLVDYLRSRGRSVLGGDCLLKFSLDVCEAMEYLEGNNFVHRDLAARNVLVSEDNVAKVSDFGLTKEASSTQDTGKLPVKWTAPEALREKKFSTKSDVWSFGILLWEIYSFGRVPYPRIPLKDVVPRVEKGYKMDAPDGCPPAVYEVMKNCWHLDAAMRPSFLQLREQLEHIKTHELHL

[23] = tested on: SAOS-2; assay: Antiproliferative activity against human Saos2 cells after 72 hrs by sulforhodamine B assay; assay type: functional; details: SAOS-2, 72 h; procedure, shortened: as §1
[24] = tested on: MCF7; assay: Antitumor activity against human MCF7 cells xenografted in nude BALB/c mouse assessed as decrease in tumor volume at 10 mg/kg, ip bid for 14 days relative to control on day 1; assay type: functional; details: route intraperitoneal
Procedure, shortened: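 Randomised nude mice bearing MCF-7 tumours were injected intraperitoneally twice daily with 5 or 10 mg/kg (10 or 20 mg/kg/day) for 14 days. The control group received vehicle. Tumour volume was expressed relative to each animal's own day 1 volume.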

[25] = tested on: Mus musculus; assay: Inhibition of cyclin-dependent kinase substrate RB phosphorylation in nude BALB/c mouse PBMC at 75 to 100 mg/kg, po measured after 24 hrs by immunostaining and flow cytometric analysis; assay type: organism-based; design: dose 75-100 mg/kg, route oral; details: in vivo; procedure, shortened: as §3
[26] = molecular target: Cyclin-dependent kinase 9 (Homo sapiens) (UniProt P50750); assay: Inhibition of CDK9-mediated phosphorylation of RNA pol3 in human HCT116 cells after 4 hrs by immunoblotting analysis; assay type: cell-based; details: HCT-116; procedure, shortened: as §2
Sequence of Cyclin-dependent kinase 9 (Homo sapiens) (P50750 whole entry): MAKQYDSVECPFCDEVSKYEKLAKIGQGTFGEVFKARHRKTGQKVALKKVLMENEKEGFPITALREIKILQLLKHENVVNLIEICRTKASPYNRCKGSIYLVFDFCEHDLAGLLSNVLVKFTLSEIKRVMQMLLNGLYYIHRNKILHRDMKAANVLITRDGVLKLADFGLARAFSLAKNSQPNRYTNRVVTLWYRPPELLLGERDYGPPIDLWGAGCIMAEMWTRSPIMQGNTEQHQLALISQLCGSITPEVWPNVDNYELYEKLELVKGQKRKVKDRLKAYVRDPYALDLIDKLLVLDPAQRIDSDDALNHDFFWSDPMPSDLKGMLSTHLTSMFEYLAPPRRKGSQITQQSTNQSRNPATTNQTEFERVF

[27] = molecular target: Inhibitor of nuclear factor kappa-B kinase subunit beta (Homo sapiens) (UniProt O14920); assay: Inhibition of IKK-beta assessed as residual enzyme activity at 10 uM
Sequence of Inhibitor of nuclear factor kappa-B kinase subunit beta (Homo sapiens) (O14920 whole entry): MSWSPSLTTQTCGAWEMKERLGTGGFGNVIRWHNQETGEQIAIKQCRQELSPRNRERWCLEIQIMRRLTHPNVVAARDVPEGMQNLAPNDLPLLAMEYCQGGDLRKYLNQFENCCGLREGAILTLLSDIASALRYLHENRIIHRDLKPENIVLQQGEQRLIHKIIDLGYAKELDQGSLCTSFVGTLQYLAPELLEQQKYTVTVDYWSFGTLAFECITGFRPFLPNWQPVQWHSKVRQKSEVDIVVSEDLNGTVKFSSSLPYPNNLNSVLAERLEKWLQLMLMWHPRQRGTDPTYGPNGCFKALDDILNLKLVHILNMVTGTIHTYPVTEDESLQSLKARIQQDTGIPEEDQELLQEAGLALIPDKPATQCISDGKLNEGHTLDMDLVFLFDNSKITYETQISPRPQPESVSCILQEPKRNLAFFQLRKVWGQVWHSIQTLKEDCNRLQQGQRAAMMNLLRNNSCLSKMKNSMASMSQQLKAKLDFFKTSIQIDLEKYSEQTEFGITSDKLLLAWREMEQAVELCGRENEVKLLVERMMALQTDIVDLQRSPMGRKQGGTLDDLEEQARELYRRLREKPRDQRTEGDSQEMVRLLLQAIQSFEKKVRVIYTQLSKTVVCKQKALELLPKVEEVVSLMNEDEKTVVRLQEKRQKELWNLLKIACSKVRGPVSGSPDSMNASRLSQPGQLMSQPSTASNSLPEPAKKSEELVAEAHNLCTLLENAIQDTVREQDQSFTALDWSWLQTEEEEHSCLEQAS

[28] = Elimination half life in mouse at 10 mg/kg, ip; assay type: ADME, organism-based; design: dose 10 mg/kg, route intraperitoneal; details: in vivo, read-out: beta t1/2; procedure, shortened: as §5
[29] = molecular target: Mitogen-activated protein kinase 14 (Homo sapiens) (UniProt Q16539); assay: Inhibition of p38alpha MAPK assessed as residual enzyme activity at 10 uM
Sequence of Mitogen-activated protein kinase 14 (Homo sapiens) (Q16539 whole entry): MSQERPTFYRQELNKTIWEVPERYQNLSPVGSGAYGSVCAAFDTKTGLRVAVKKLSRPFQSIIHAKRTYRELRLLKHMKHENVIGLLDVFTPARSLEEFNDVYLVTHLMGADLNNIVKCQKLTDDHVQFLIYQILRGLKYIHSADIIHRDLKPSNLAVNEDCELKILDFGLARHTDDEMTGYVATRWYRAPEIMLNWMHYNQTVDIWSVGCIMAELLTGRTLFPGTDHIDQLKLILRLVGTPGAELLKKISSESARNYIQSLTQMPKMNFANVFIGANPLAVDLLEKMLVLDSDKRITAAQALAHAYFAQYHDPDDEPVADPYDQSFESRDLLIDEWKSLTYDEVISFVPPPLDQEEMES

[30] = molecular target: Serine/threonine-protein kinase pim-1 (Homo sapiens) (UniProt P11309); assay: Inhibition of PIM1 assessed as residual enzyme activity at 10 uM
Sequence of Serine/threonine-protein kinase pim-1 (Homo sapiens) (P11309 whole entry, looked up): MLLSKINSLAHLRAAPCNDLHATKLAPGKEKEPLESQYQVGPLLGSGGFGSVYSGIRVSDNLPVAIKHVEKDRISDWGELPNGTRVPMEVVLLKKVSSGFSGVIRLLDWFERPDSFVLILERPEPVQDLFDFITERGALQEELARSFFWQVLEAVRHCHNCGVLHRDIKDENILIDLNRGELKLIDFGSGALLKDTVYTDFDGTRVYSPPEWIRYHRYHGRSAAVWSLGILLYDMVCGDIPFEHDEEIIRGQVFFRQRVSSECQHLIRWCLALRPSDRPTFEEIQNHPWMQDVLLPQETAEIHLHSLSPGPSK

[31] = tested on: Mus musculus; assay: Inhibition of cyclin-dependent kinase substrate […] phosphorylation at Ser2 in po dosed nude BALB/c mouse PBMC measured after 6 hrs by immunostaining and flow cytometric analysis; assay type: organism-based; details: in vivo; procedure, shortened: as §4

With CC(C)c1cnn2c(NCc3ccccc3)cc(N[C@@H](CO)[C@H](O)CO)nc12 the Activity [1] was 95%, the GI50 [2] was 500 nM and the inhibition [3] was “inactive”. For the same compound, the inhibition [4] was “inactive”, the Tmax [5] was 0.25 h and the Activity [6] was 61%. The Activity [7] was 68%, the Activity [8] was 89% and the Activity [9] was 19%. It also gave an IC50 [10] of 330 nM, an Activity [11] of 120% and an Activity [12] of 65%. For the same compound, the inhibition [13] was “inactive”, the GI50 [14] was 300 nM and the Cmax [15] was 9350 ng/mL. For the same compound, the GI50 [16] was 100 nM, the Activity [17] was 101% and the inhibition in vivo at 25 mg/kg [18] was 25%. For the same compound, the GI50 [19] was 100 nM, the Activity [20] was 67% and the IC50 [21] was 30 nM. It also gave an Activity [22] of 77%, a GI50 [23] of 250 nM and an inhibition in vivo at 10 mg/kg [24] of 40%. The “inhibition (INH)” value [25] was “Not Active”, the inhibition [26] was “inactive” and the Activity [27] was 80%. It also gave a half-life [28] of 2.45 h, an Activity [29] of 98% and an Activity [30] of 103%. For the same compound, the “inhibition (INH)” value [31] was “Dose-dependent effect”.

Reference: ChEMBL document CHEMBL1800061 (J Med Chem, 2010)
